Experimental findings from ChEMBL document CHEMBL4513216, “Probing the Open Global Health Chemical Diversity Library for Multistage-Active Starting Points for Next-Generation Antimalarials” (ACS Infect Dis, 2020) are described below.

This data set in a line: Toxicity liver stage against HepG2, at 10uM. The class given is cell-based. To be noted: human, HepG2-A16-CD81EGFP cells; read-out: INHIBITION
The arrangement: test concentration 10 uM, cell line HepG2-A16-CD81EGFP. In outline: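 Uninfected HepG2-A16-CD81EGFP cells, 3 × 10^3 per well, 1536-well, plated on prespotted compound at 10 μM final, parasite-free screening media added to match infected plates; puromycin 10 μM positive, DMSO 0.5% negative; run in parallel with 48 h PbLuc assay at 37 °C, 5% CO2; viability by CellTiter-Glo luminescence, normalized to controls.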
As for `CC(=O)N1CCC(Cc2cncc(-c3c(C)n[nH]c3C)n2)C1` (stereo not drawn), the cytotoxicity at 10 µM is -19.4%.

For `Cc1cccnc1CN1CCN(C[C@]2(O)CCCN3CCCC[C@@H]32)CC1`, the cytotoxicity at 10 µM is -0.418%.

Regarding `Cc1nnsc1C(=O)N1CCC2(CC1)c1nc[nH]c1CCN2CC(C)C`, the cytotoxicity at 10 µM stood at 26.3%.

For the compound `O=C(Cc1ccccc1Cl)Nc1cnn(C2CCOC2)c1` (stereo not drawn), the cytotoxicity at 10 µM was 2.63%.

Take `C1CC(c2noc(C3CC3)n2)CN(CCOCC2CC2)C1` (stereo not drawn): the cytotoxicity at 10 µM was -8.91%.

Consider `CCOc1ncccc1C(=O)Nc1c(C)cnn1CC1CC1`, for which the cytotoxicity at 10 µM worked out at 1.62%.

Consider `CC(C)Cn1cc2nc(N3CCC(O)CC3)[nH]cc-2c1=O`, for which the cytotoxicity at 10 µM came out at 5.92%.

As to `Cc1cnc(C(=O)N(C)Cc2nc(-c3ccccn3)no2)cn1`, the cytotoxicity at 10 µM came out at 3.42%.

As to `COc1c(C(=O)N2CCOC(c3cccs3)C2)c(C)nn1C` (stereo not drawn), the cytotoxicity at 10 µM is -0.43%.

Consider `Cc1ccc(F)c2c1CCCN2C(=O)Cc1c(C)nn(C)c1C`, for which the cytotoxicity at 10 µM came to 13.6%.

Regarding `CC(C)COC(C)C(=O)N1CCN(S(C)(=O)=O)CC1` (stereo not drawn), the cytotoxicity at 10 µM is -5.38%.

Regarding `C=C(C)CN(Cc1cccc(O)c1)C1CCC(O)CC1` (stereo not drawn), the cytotoxicity at 10 µM stood at 17.3%.

Turning to `Cc1ccc(N2CCCN(C(=O)C3CCCO3)CC2)nn1` (stereo not drawn), the cytotoxicity at 10 µM was -11.1%.

For `c1csc(-c2noc(CCCNC3CCc4ncnn4C3)n2)c1` (stereo not drawn), the cytotoxicity at 10 µM is -1.36%.

Take `COCC1c2nnn(CC3CC3)c2CCN1C(=O)Cc1cccs1` (stereo not drawn): the cytotoxicity at 10 µM is -15.8%.

Consider `CCN1CC(COc2ccccc2)Oc2ncccc2S1(=O)=O` (stereo not drawn), for which the cytotoxicity at 10 µM is -0.947%.

On to `COC(=O)NCC(=O)N1CCc2cc(Cl)cc(Cl)c2C1`, for which the cytotoxicity at 10 µM was found to be 0.598%.

In the case of `Cc1cccc(NC(=O)c2cncc(C3CCNCC3)n2)n1`, the cytotoxicity at 10 µM turned out to be 0.691%.

In the case of `O=C(Cn1cc(Cl)cn1)N1CCCC(c2ccn[nH]2)C1` (stereo not drawn), the cytotoxicity at 10 µM was -22.5%.

Turning to `Cc1nc(-c2ccc(Cl)s2)sc1C(=O)O`, the cytotoxicity at 10 µM came out at 7.51%.

Turning to `CNC(=O)CN(C(=O)c1cc(C(C)C)no1)c1cccc(F)c1`, the cytotoxicity at 10 µM came out at 9.77%.

With `Cc1nc(N2CCCC2)ncc1-c1cc(O)nc(N2CCN(C)CC2)n1`, the cytotoxicity at 10 µM was 2.6%.

For the compound `CCc1noc(C(C)N2CCC(NS(=O)(=O)c3ccccc3)CC2)n1` (stereo not drawn), the cytotoxicity at 10 µM came out at 7.87%.

Take `CCN(CCSc1ccccc1)C(=O)c1cn(C2CCC(N)CC2)nn1` (stereo not drawn): the cytotoxicity at 10 µM is -2.93%.

On to `COc1ccccc1CN1CCC(c2nccc(C)n2)C1` (stereo not drawn), for which the cytotoxicity at 10 µM came to 3.44%.

`Cc1cc(-n2nc(C3CC3)nc2-c2csnn2)ccn1`: the cytotoxicity at 10 µM came out at 6.37%.

As to `Cc1cnn(CC2CCCN2CCCS(=O)(=O)N(C)C)c1` (stereo not drawn), the cytotoxicity at 10 µM is -7.45%.

Regarding `CC(C)NC(=O)N1CC[C@@H]2CN(Cc3ccccc3)S(=O)(=O)[C@@H]2CC1`, the cytotoxicity at 10 µM is 9.62%.

Turning to `CC(C)c1ncc2c(n1)CN(CCCc1nc3ccccc3o1)CC2`, the cytotoxicity at 10 µM is -13.2%.

As to `Cc1nn(C)c2nc(N3CCCCC3c3cccnc3)sc12` (stereo not drawn), the cytotoxicity at 10 µM is -6.9%.

For the compound `OCCN1CCC(Cc2nccs2)CC1`, the cytotoxicity at 10 µM was determined as 5.97%.

As for `Cc1cc(C2CCCN2Cc2ccc(S(=O)(=O)N(C)C)o2)on1` (stereo not drawn), the cytotoxicity at 10 µM was -4.11%.

For `Cc1nnc([C@@H]2CCO[C@@H]3CCN(C(=O)Cc4ccsc4)C[C@@H]32)o1`, the cytotoxicity at 10 µM came to 9.43%.

Take `Cc1cnc(C(C)(C)NC(=O)NCc2ccc(C#N)cc2F)s1`: the cytotoxicity at 10 µM worked out at 15.1%.

For the compound `c1ccc2c(c1)CC(N1CCCC(NCc3ccc4nonc4c3)C1)C2` (stereo not drawn), the cytotoxicity at 10 µM stood at 5.6%.

Turning to `CN(Cc1ccco1)Cc1cncc2c1CCN(c1ncccn1)C2`, the cytotoxicity at 10 µM was -6.42%.

As for `COCCN1CCC(CNc2cnc3ccccc3n2)CC1`, the cytotoxicity at 10 µM is -46.6%.

As to `COc1ncc(CN2CCC3(CCCN(CC4CCC4)C3)C2)cn1` (stereo not drawn), the cytotoxicity at 10 µM was -1.95%.

For `Cc1n[nH]cc1CNC(C(=O)N1CCOCC1)c1ccccc1` (stereo not drawn), the cytotoxicity at 10 µM is 7.57%.

In the case of `Cc1nc(CN2CCN(c3nc4c(s3)c(C)nn4C)CC2)cs1`, the cytotoxicity at 10 µM worked out at 15.6%.

Take `O=C(c1cnccn1)N1CCC2(CC1)C(=O)NCC2c1ccccc1` (stereo not drawn): the cytotoxicity at 10 µM was -3.68%.

In the case of `O=C1CC(C(=O)O)C2(CCN(C(=O)Nc3ccccc3Cl)CC2)N1` (stereo not drawn), the cytotoxicity at 10 µM is 2.14%.

`Cc1ccc2nc(C3CCCN(CC(C)C)C3)nc(O)c2c1` (stereo not drawn): the cytotoxicity at 10 µM worked out at 5.48%.

Regarding `Cc1cc(CN(CCO)c2ccc(Br)cc2)on1`, the cytotoxicity at 10 µM stood at 1.78%.

Regarding `CN1CC(C(=O)NC2(c3cccc(F)c3)CCOCC2)CC1=O` (stereo not drawn), the cytotoxicity at 10 µM turned out to be 15.6%.

Take `COCCc1noc(-c2cn(CCc3ccccc3)nn2)n1`: the cytotoxicity at 10 µM is -2.56%.

Consider `Cc1nnn2c1COC(CNCc1ccncc1)C2` (stereo not drawn), for which the cytotoxicity at 10 µM came to 7.48%.

In the case of `O=S(=O)(Cc1ccccc1)NCc1nnc2n1CCC2`, the cytotoxicity at 10 µM was 16.2%.

Consider `CC(C)Oc1ccc(C(=O)Nc2nncs2)cn1`, for which the cytotoxicity at 10 µM was -7.94%.

As for `Cc1cnn(CC2CCCN2C(=O)c2cc(Cl)ccc2F)c1` (stereo not drawn), the cytotoxicity at 10 µM was -5.82%.

For `CCN(CCn1cccn1)Cc1nc(-c2ccoc2)oc1C`, the cytotoxicity at 10 µM is -5.48%.

For `CC(C(=O)N1CCc2ccccc2C1)n1cc(Br)cn1` (stereo not drawn), the cytotoxicity at 10 µM was -8.77%.

Take `CCC1=NC(SCC(=O)c2ccc(Cl)cc2)c2cc(CC)sc2N1` (stereo not drawn): the cytotoxicity at 10 µM stood at 8.16%.

Turning to `CC(=O)N1C[C@H](NC(=O)c2ccnc(N)c2)[C@@H](C(C)C)C1`, the cytotoxicity at 10 µM was found to be 8.64%.

For `CCCn1cc(-c2ccnc(NC3CCCc4ccccc43)n2)c(C)n1` (stereo not drawn), the cytotoxicity at 10 µM turned out to be 81.4%.

Turning to `c1cc(-c2cscn2)cc(N2CCC(NCCc3cccs3)CC2)c1`, the cytotoxicity at 10 µM was determined as 8.65%.

As to `N[C@@H](Cc1ccccc1)c1nnc(S(=O)(=O)Cc2ccc(Cl)cc2)o1`, the cytotoxicity at 10 µM is 14.2%.

In the case of `COc1ccccc1CNC(Cn1cncn1)c1ccccc1` (stereo not drawn), the cytotoxicity at 10 µM was -6.1%.

In the case of `CN(C)CC1(O)CCCN(C(=O)CCc2nc3cccnc3n2C)C1` (stereo not drawn), the cytotoxicity at 10 µM worked out at 0.0448%.

For `Cc1cc(NS(=O)(=O)c2ccccc2F)ccc1-n1cccc1C(=O)O`, the cytotoxicity at 10 µM is -5.67%.

On to `Cc1nn(C)c(N(C)C)c1CNCc1ccccc1CO`, for which the cytotoxicity at 10 µM is -8.84%.

On to `FC(F)(F)c1cccc(OC2CCN(Cc3ccccn3)CC2)c1`, for which the cytotoxicity at 10 µM was -0.609%.

For `O=C(O)c1ccccc1-c1ccc(CN2CCC(CO)CC2)cn1`, the cytotoxicity at 10 µM was 2.45%.

Turning to `CC(=O)NCC(=O)N1CCC2(COCc3c(C)nc(N(C)C)nc32)C1` (stereo not drawn), the cytotoxicity at 10 µM turned out to be 1.41%.

In the case of `Cc1cnn(CCNCc2csc(-c3ncccn3)n2)c1`, the cytotoxicity at 10 µM was -7.48%.

As to `Cc1nc(C)n(Cc2cccc(NC(=O)N(C)CCC(C)O)c2)n1` (stereo not drawn), the cytotoxicity at 10 µM was -6.64%.

Regarding `Cc1nc2ccccc2c(=O)n1Cc1nnnn1C1CC1`, the cytotoxicity at 10 µM was -13.8%.

In the case of `Cc1nn(C)c(N(C)C)c1CNCCNS(C)(=O)=O`, the cytotoxicity at 10 µM was -5.05%.

As for `CS(=O)(=O)N1Cc2nccn2CC(CN2CCCC2)C1` (stereo not drawn), the cytotoxicity at 10 µM was -111%.

For `Cc1c(C(=O)NC2CC(C)(C)NC(C)(C)C2)cnn1-c1ccc(F)cc1`, the cytotoxicity at 10 µM is -45.7%.

For the compound `O=C(Nc1ccccc1F)C1=NOC2(CCNCC2)C1`, the cytotoxicity at 10 µM was 2.93%.

`Cc1noc(C)c1C(=O)N1CCC(n2cccn2)CC1`: the cytotoxicity at 10 µM was 3.82%.

For `O=C(CCc1nc2cc(Br)cnc2[nH]1)NCCN1CCOCC1`, the cytotoxicity at 10 µM is 5.08%.
